Tests used:
[1] = target: T1, Xanthine dehydrogenase/oxidase (Bos taurus, UniProt P80457); assay: Inhibition of bovine xanthine oxidase using xanthine as substrate preincubated for 10 mins followed by substrate addition measured for 15 mins by spectrophotometric method
[2] = target: Xanthine dehydrogenase/oxidase (Bos taurus) (UniProt P80457)
[3] = target: T1, Xanthine dehydrogenase/oxidase; assay: Competitive inhibition of bovine xanthine oxidase using varying levels of xanthine as substrate preincubated for 10 mins followed by substrate addition measured for 15 mins by Lineweaver-Burk plot/Dixon plot analysis
Summary of the method: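 Run like the inhibition assay: XO (0.003 units/well) in 50 mM phosphate buffer pH 7.4, inhibitor in 90% DMSO, preincubated 10 min at 30 °C. Varied inhibitor and xanthine concentrations (0.0375, 0.075, 0.15, 0.300 mM), absorbance change at 295 nm over 15 min.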

Rattus norvegicus [4] = assay: In vivo inhibition of xanthine oxidase in Wistar rat assessed as retention time of 6-MP at 50 mg/kg, ip using 6-mercaptopurine as substrate after 6 hrs by UPLC method (reference value: 4.912 min); format: functional, organism-based
Rattus norvegicus [5] = assay: In vivo inhibition of xanthine oxidase in Wistar rat assessed as peak area of 6-MP at 50 mg/kg, ip using 6-mercaptopurine as substrate after 6 hrs by UPLC method (reference value: 7.3 mAU); format: functional
Rattus norvegicus [6] = assay: In vivo inhibition of xanthine oxidase in Wistar rat at 50 mg/kg, ip using 6-mercaptopurine as substrate after 6 hrs by UPLC method relative to control; format: functional

T1 sequence (P80457 whole entry): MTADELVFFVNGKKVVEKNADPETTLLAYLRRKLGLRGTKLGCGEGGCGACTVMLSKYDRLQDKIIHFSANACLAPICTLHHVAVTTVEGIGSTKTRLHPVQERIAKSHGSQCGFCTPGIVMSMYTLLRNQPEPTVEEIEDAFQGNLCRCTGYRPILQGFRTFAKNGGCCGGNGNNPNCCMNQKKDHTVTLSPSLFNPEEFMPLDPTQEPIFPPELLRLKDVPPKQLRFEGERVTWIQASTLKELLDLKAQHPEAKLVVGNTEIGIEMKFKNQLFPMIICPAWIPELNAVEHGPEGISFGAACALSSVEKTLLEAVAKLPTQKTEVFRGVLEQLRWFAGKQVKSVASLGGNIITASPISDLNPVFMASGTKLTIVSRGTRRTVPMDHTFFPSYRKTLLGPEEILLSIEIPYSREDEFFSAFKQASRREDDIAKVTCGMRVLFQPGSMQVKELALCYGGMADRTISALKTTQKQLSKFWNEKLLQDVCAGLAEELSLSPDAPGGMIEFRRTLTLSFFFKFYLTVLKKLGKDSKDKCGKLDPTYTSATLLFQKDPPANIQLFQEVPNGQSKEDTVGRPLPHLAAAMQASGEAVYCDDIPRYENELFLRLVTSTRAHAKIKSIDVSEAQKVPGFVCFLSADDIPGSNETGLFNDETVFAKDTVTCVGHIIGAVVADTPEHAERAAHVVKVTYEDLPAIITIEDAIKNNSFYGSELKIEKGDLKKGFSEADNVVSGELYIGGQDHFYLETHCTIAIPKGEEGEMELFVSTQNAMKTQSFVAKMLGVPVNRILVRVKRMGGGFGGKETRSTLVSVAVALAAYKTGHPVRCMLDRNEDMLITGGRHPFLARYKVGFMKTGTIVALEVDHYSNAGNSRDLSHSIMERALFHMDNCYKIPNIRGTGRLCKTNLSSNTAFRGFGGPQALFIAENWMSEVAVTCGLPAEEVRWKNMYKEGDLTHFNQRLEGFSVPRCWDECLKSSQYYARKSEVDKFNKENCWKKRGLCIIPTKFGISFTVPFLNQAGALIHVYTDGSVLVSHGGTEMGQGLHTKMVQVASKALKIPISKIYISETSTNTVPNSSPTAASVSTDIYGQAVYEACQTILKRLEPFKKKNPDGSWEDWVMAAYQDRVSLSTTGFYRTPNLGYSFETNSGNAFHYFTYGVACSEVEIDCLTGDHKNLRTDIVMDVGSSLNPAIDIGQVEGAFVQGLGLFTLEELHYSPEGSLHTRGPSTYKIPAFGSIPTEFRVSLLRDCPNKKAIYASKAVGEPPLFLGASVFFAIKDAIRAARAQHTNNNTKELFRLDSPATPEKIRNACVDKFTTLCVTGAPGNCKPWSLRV
Chain of Xanthine dehydrogenase/oxidase (Bos taurus) (P80457 whole entry, looked up): as the sequence (P80457 whole entry) above

SMILES	IC50 [1]	IC50 ([1]; read-out: IC50)	also measured
CCOc1ccccc1/C=N/NC(=O)c1ccncc1	Not Active	–	–
O=C(N/N=C/c1ccc(Cl)cc1)c1ccncc1	–	179 µM	–
O=C(N/N=C/c1ccccc1O)c1ccncc1 [SALINAZID]	Not Active	–	–
O=C(N/N=C/c1ccc(O)c(O)c1O)c1cccnc1	Not Active	–	–
O=C(O)c1cccnc1 [NIACIN]	–	–	IC50 [2]: 518 µM
CCOc1cccc(/C=N/NC(=O)c2cccnc2)c1O	–	264 µM	–
CN(C)c1ccc(/C=N/NC(=O)c2ccncc2)cc1 [N'-(4-DIMETHYLAMINOBENZYLIDENE)ISONICOTINOHYDRAZIDE]	Not Active	–	–
O=C(N/N=C/c1ccccc1F)c1ccncc1	Not Active	–	–
COc1ccc(O)c(/C=N/NC(=O)c2ccncc2)c1	Not Active	–	–
CCOc1ccc(/C=N/NC(=O)c2ccncc2)cc1	–	330 µM	–
O=C(N/N=C/c1cc([N+](=O)[O-])ccc1Cl)c1ccncc1	Not Active	–	–
CSc1ccc(/C=N/NC(=O)c2ccncc2)cc1	Not Active	–	–
O=C(N/N=C/c1c(O)cc(O)cc1O)c1ccncc1	–	0.96 µM	Ki [3]: 0.82 µM; Retention time (Rattus norvegicus [4]): 4.92 min; Activity (Rattus norvegicus [5]): 73.5 mAU; inhibition in vivo at 50 mg/kg (Rattus norvegicus [6]): 44%
Oc1ncnc2[nH]ncc12 [ALLOPURINOL]	–	–	Retention time (Rattus norvegicus [4]): 4.93 min; Activity (Rattus norvegicus [5]): 166.3 mAU; inhibition in vivo at 50 mg/kg (Rattus norvegicus [6]): 100%
O=C(N/N=C/c1ccccc1)c1ccncc1 [N'-BENZYLIDENE ISONICOTINOHYDRAZIDE]	Not Active	–	–
O=C(N/N=C/c1cccc(O)c1)c1ccncc1	Not Active	–	–
Cc1ccccc1/C=N/NC(=O)c1cccnc1	–	180 µM	–
O=C(N/N=C/c1ccc([N+](=O)[O-])cc1)c1cccnc1	Not Active	–	–
O=C(N/N=C/c1ccccc1F)c1cccnc1	–	174 µM	–

SMILES	IC50 [1]	IC50 ([1]; read-out: IC50)	also measured
CCOc1ccccc1/C=N/NC(=O)c1cccnc1	Not Active	–	–
O=C(N/N=C/c1cccc(Cl)c1)c1ccncc1 [N'-(3-CHLOROBENZYLIDENE)ISONICOTINOHYDRAZIDE]	–	206 µM	–
CCOc1ccc(/C=N/NC(=O)c2ccncc2)cc1OCC	Not Active	–	–
O=C(N/N=C/c1ccc(O)c(O)c1)c1ccncc1	–	12.4 µM	Ki [3]: 15.5 µM; Retention time (Rattus norvegicus [4]): 4.95 min; Activity (Rattus norvegicus [5]): 47.4 mAU; inhibition in vivo at 50 mg/kg (Rattus norvegicus [6]): 28%
O=C(N/N=C/c1ccccc1Cl)c1ccncc1	Not Active	–	–
CCOc1cccc(/C=N/NC(=O)c2ccncc2)c1O	–	54.8 µM	Ki [3]: 51.3 µM
O=C(N/N=C/c1ccc([N+](=O)[O-])cc1)c1ccncc1 [N'-(4-NITROBENZYLIDENE)ISONICOTINOHYDRAZIDE]	Not Active	–	–
O=C(N/N=C/c1ccc(Cl)cc1Cl)c1cccnc1	Not Active	–	–
O=C(N/N=C/c1cccc([N+](=O)[O-])c1)c1ccncc1	–	174 µM	–
O=C(N/N=C/c1ccccc1[N+](=O)[O-])c1cccnc1	Not Active	–	–
O=C(N/N=C/c1ccc(O)cc1O)c1ccncc1	Not Active	–	–
O=C(N/N=C/c1ccccc1Br)c1cccnc1	–	198 µM	–
CCOc1ccc(/C=N/NC(=O)c2ccncc2)cc1O	Not Active	–	–
COc1cccc(/C=N/NC(=O)c2ccncc2)c1O	–	21.1 µM	Ki [3]: 15 µM
O=C(N/N=C/c1ccc(Cl)cc1Cl)c1ccncc1	Not Active	–	–
O=C(N/N=C/c1ccccc1)c1cccnc1 [NICOTINIC ACID BENZYLIDENE-HYDRAZIDE]	–	211 µM	–
O=C(N/N=C/c1ccc(O)cc1)c1ccncc1	Not Active	–	–
O=C(N/N=C/c1ccccc1[N+](=O)[O-])c1ccncc1	Not Active	–	–

Further lines, with some results ahead:

IC50 [1]	IC50 ([1]; read-out: IC50)	SMILES	also measured
Not Active	–	COc1ccc(/C=N/NC(=O)c2ccncc2)cc1OC [VERAZIDE]	–
Not Active	–	COc1ccccc1/C=N/NC(=O)c1cccnc1	–
Not Active	–	COc1ccc(/C=N/NC(=O)c2ccncc2)cc1O	–
–	184 µM	O=C(N/N=C/c1ccc(O)cc1)c1cccnc1	–
–	205 µM	O=C(N/N=C/c1cccc(Cl)c1)c1cccnc1	–
–	195 µM	O=C(N/N=C/c1ccc(Cl)cc1)c1cccnc1	–
–	242 µM	CCOc1ccc(/C=N/NC(=O)c2cccnc2)cc1	–
Not Active	–	O=C(N/N=C/c1cccc(O)c1)c1cccnc1	–
Not Active	–	COc1ccc(O)c(/C=N/NC(=O)c2cccnc2)c1	–
Not Active	–	Cc1ccc(O)c(/C=N/NC(=O)c2cccnc2)c1	–
Not Active	–	COc1ccc(/C=N/NC(=O)c2cccnc2)cc1OC	–
Not Active	–	COc1cccc(O)c1/C=N/NC(=O)c1cccnc1	–
Not Active	–	CN(C)c1ccc(/C=N/NC(=O)c2cccnc2)cc1	–
Not Active	–	COc1ccc(/C=N/NC(=O)c2cccnc2)c(OC)c1OC	–
–	184 µM	O=C(N/N=C/c1cccc([N+](=O)[O-])c1)c1cccnc1	–
Not Active	–	CSc1ccc(/C=N/NC(=O)c2cccnc2)cc1	–
–	10 µM	O=C(N/N=C/c1ccc(O)c(O)c1)c1cccnc1	Ki [3]: 7.27 µM; Retention time (Rattus norvegicus [4]): 4.9 min; Activity (Rattus norvegicus [5]): 0.001 mAU
–	161 µM	O=C(N/N=C/c1cc(O)cc(O)c1)c1cccnc1	–
–	175 µM	COc1cccc(/C=N/NC(=O)c2cccnc2)c1O	–
